One test relates to Leishmania infantum. The experiment in a line: In vitro anti-leishmanial activity against promastigote cultures of Leishmania infantum MON 235. Type of test: functional, organism-based. In outline:
(§1)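 Promastigotes (L. donovani MHOM/IN/80/DD8/LEM 703; L. infantum MHOM/TN/80/IPT1/LEM 235) grown in RPMI 1640 with 10% FCS, L-glutamine and antibiotics at 26 °C. Seeded at 5 × 10^5 cells/mL with 3-fold medium dilutions of a 9.625 mM DMSO solution, 72 h at 26 °C. MTT added for 3 h; SDS/2-propanol stop; A550 (ref 620 nm). IC50 by Hills method.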

The test system of the next test is Leishmania donovani. The experiment in a line: In vitro anti-leishmanial activity against promastigote cultures of Leishmania donovani MON 703. Format: functional, organism-based. In outline: as §1

A word on the IC50: it is the concentration that inhibits the measured activity by half. The low end stands for greater potency in that assay, the high end for weaker potency in that assay. For the compound `C[N+]1(CCOP(=O)([O-])OCCCCCCOc2ccccc2)CCOCC1`, the 50% inhibitory concentration (IC50) with Leishmania infantum and with Leishmania donovani was > 100 µM in each case.

For `C[N+]1(CCOP(=O)([O-])OCCOc2ccccc2)CCOCC1`, the 50% inhibitory concentration (IC50) in the test with Leishmania infantum and with Leishmania donovani was > 100 µM in each case.

For the compound `C[N+](C)(C)CCOP(=O)([O-])OCCOc1ccccc1`, the IC50 in the test with Leishmania infantum and with Leishmania donovani was > 100 µM each time.

As for `C[N+](C)(C)CCOP(=O)([O-])OCC12CC3CC(CC(C3)C1)C2`, the concentration for half-maximal inhibition (IC50) in the test on Leishmania infantum and with Leishmania donovani was > 100 µM each time.

With `C[N+](C)(C)CCOP(=O)([O-])OCCCCCC1C2CC3CC(C2)CC1C3` (centres undefined), the IC50 in the test with Leishmania infantum was > 100 µM; in the test with Leishmania donovani, 4.02 µM.

Regarding `C[N+]1(CCOP(=O)([O-])OCCOc2ccc3ccccc3c2)CCCCC1`, the half-inhibitory concentration (IC50) in the test on Leishmania infantum and with Leishmania donovani was > 100 µM in each case.

Consider `C[N+](C)(C)CCOP(=O)([O-])OCCCCCCOc1ccccc1`, for which the IC50 with Leishmania infantum and in the test on Leishmania donovani was > 100 µM in each case.

Turning to `CCCCCCCCCCCCCCC1CCC(OCCOP(=O)([O-])OCC[N+](C)(C)C)CC1` (centres undefined), the figures for the IC50 with Leishmania infantum and in the test on Leishmania donovani were 23.3 µM and 23.7 µM, respectively.

On to `C[N+](C)(C)CCOP(=O)([O-])OCCCCCCCCCCCC1C2CC3CC(C2)CC1C3` (centres undefined), for which the IC50 in the test with Leishmania infantum is 5.97 µM; in the test on Leishmania donovani it was 2.88 µM.

`CCCCCCCCCCCCCCCCOP(=O)([O-])OCC[N+](C)(C)C` [MILTEFOSINE]: the IC50 in the test with Leishmania infantum came out at 22.6 µM; in the test on Leishmania donovani, 23.7 µM.

Regarding `C[N+]1(CCOP(=O)([O-])Oc2ccc(C34CC5CC(CC(C5)C3)C4)cc2)CCOCC1`, the half-inhibitory concentration (IC50) in the test with Leishmania infantum and with Leishmania donovani was > 100 µM throughout.

In the case of `C[N+](C)(C)CCOP(=O)([O-])OCCOc1ccc2ccccc2c1`, the concentration for half-maximal inhibition (IC50) in the test on Leishmania infantum and with Leishmania donovani was > 100 µM each time.

Values taken from ChEMBL document CHEMBL1146601, “Antileishmanial ring-substituted ether phospholipids” (J Med Chem, 2003).
